Shown are actives, neighbours in structure and some others; about 2.1% of the full set was active somewhere.
ASAP1 GAP inh: inhibitors of human ASAP1 ArfGAP activity, primary screen, biochemical, fluorescence polarization. Arf-GAP with SH3 domain, ANK repeat and PH domain-containing protein 1 (Homo sapiens), …. ASAP1-stimulated ARF1 GTP hydrolysis, GDP FP detection. inhibition, % at 16.5 µM. 360,000 compounds, 0.19% hits. AID 624377, 2012; in the data active = inhibition above about 25%;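 also: 0% = vehicle with enzyme and substrate and 100% = no enzyme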
Target sequence (Q9ULH1 325-724 limits assumed): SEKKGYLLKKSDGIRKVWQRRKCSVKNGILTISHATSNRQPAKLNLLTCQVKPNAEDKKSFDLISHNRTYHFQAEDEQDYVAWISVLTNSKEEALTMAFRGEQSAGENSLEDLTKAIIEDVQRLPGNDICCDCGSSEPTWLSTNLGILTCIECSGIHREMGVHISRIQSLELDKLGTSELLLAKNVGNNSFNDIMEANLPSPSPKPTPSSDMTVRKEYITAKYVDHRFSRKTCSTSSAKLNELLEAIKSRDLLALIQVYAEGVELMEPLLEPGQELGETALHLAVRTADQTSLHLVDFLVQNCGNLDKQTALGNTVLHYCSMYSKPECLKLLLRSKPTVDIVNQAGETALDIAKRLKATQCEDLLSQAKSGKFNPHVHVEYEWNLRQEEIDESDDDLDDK
Mot1-301 SUMO: yeast Mot1-301 growth rescue at high temperature, primary screen, SUMOylation pathway inhibitor project, S. cerevisiae, ATP luminescence, 38.5C; S. cerevisiae Mot1-301 growth rescue; percent above DMSO median, 100 means doubled; 320,000 compounds, 1% hits; growth rescue, % at 18.8 µM;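 active = every valid replicate shows activation above 250% relative to neutral control wells; inactive = the rest, any valid replicate at or below 250%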;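 also: OY570 slx delta 5 strain wells were the positive control but not used for scaling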
ARFGAP1 inh: inhibitors of rat ARFGAP1 GAP activity, primary screen, biochemical, fluorescence polarization, GDP tracer; ADP-ribosylation factor GTPase-activating protein 1 (Rattus norvegicus), Q62848; Arfgap1-stimulated ARF1 GTP hydrolysis, GDP FP detection; AID 651572, 2012; 360,000 compounds, 0.26% hits; inhibition, % at 16.5 µM;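 active = inhibition above a per-plate limit, mean inhibition of low control wells plus 3 SD, cut at about 25% in these data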;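 also: 0% = DMSO wells with enzyme and 100% = wells lacking Arfgap1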
Target sequence (Q62848 1-136 limits assumed): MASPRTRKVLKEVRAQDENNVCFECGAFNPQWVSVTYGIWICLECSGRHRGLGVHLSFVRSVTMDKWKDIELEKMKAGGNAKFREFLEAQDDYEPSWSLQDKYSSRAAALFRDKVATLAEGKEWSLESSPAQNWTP
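Repeats: one replicate per compound; assay system: rat Arfgap1 catalytic domain, aa 1-136; times: enzyme reaction 120 min at 25 °C after 20 min preincubation; detection: FP of antibody-bound GDP Alexa 633 tracer, ex 620/em 688 nm; benchmarks: high control wells lacking Arfgap1, low control full reaction with DMSO; reagent: human ARF1(Δ1-17)-GTP substrate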
A3G deaminase: APOBEC3G DNA deaminase inhibitors, primary screen, biochemical, fluorescence, single-stranded DNA substrate, uHTS. DNA dC->dU-editing enzyme APOBEC-3G (Homo sapiens), Q9HC16. recombinant A3G, ssDNA deamination FAM/TAMRA fluorescence. inhibition, % at 20 µM. 330,000 compounds, 0.28% hits. AID 493012, 2011;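 active = inhibition of at least 40% at 20 µM, with no more than 30% in the related APOBEC3A deaminase screen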;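 also: plate controls were DMSO wells with A3G for no effect and wells lacking A3G enzyme for full effect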
A3A deaminase: APOBEC3A ssDNA deaminase inhibitors, primary screen, selectivity assay for APOBEC3G inhibitor project, biochemical, FAM/TAMRA oligo cleavage fluorescence; DNA dC->dU-editing enzyme APOBEC-3A (Homo sapiens), P31941; recombinant A3A, FAM/TAMRA ssDNA deamination fluorescence; inhibition, % at 20 µM; 330,000 compounds, 0.41% hits; AID 493011, 2011;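 active = at least 40% inhibition at 20 µM here, with at most 30% in a related deaminase screen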;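 also: plate controls were A3A with DMSO for no effect and wells lacking A3A enzyme for full effect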
C2C12 statin: suppressors of statin myotoxicity in C2C12 myotubes, primary screen, cell-based, single point, plate reader; C2C12 myotubes + simvastatin, ATP luminescence, 48 h; scaled: DMSO 0, geranylgeraniol control 100; rescue of ATP level, % at 7.49 µM; 330,000 compounds, 0.78% hits;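 active = mean ATP rescue above about 67%, or every replicate alone reaching that limit, limit read from the data, passing the limit was not always enough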;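 also: myotubes were challenged with 10 µM simvastatin during compound exposure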
The depositor's hits bear a star; . = no result shown; + = active, no number; ! = not active in a repeat.

SMILES	ASAP1 GAP inh	Mot1-301 SUMO	ARFGAP1 inh	A3G deaminase	A3A deaminase	C2C12 statin
COCCN=C1N[C@@H](c2ccccc2)C(C(=O)OC)=C(C)N1Cc1ccccc1	7	3	6	8	33	110*
Cc1ccc(S(=O)(=O)Nc2ccc3c(c2)CC(=O)N([C@@H](C)CO)C[C@@H](C)[C@@H](CN(C)C)O3)cc1	.	.	.	.	.	6
CCC(NS(=O)(=O)c1ccc(C)cc1)C(=O)Nc1ccc(NC(C)=O)cc1 (stereo not given)	-12	18	-4	-6	-3	138*
Cc1ccc(S(=O)(=O)N(C)c2ccc(C(=O)O)cc2)cc1	-4	2	-5	8	27	125*
COc1ccc(NC(=O)N(C)C[C@H]2Oc3ccc(NS(=O)(=O)c4ccccc4)cc3CC(=O)N([C@@H](C)CO)C[C@H]2C)cc1	.	.	.	.	.	1
CO[C@@H]1CN(C)C(=O)c2cc(NC(=O)Nc3ccc4c(c3)OCO4)ccc2OC[C@H](C)NC[C@H]1C	.	.	.	.	.	-24
CC(C)C#Cc1cnc2c(c1)C(=O)N([C@H](C)CO)C[C@H](C)[C@@H](CN(C)Cc1cncnc1)O2	.	.	.	.	.	-1
BrC(/C=C\c1ccccc1)=N/Nc1nc(N2CCOCC2)nc(N2CCOCC2)n1	8	320*	4	-2	-1	.
Nc1nc(CSc2nc3ccccc3[nH]2)nc(N2CCOCC2)n1	-5	317*	3	-3	-3	4
CCOc1ccc(S(=O)(=O)NN)cc1	5	2	10	6	3	96*
Cc1ccc(Nc2cc(=O)[nH]c(=O)[nH]2)c(C)c1	6	3	2	1	-1	121*
CC=Cc1ccc2n(c1=O)C[C@H]1N[C@@H]2[C@@H](C(=O)NCc2ccc3c(c2)OCO3)[C@@H]1CO (mixture of isomers)	.	.	.	.	.	47
c1ccc(-c2csc3nnc(SCc4ccc5c(c4)OCCO5)n23)cc1	-4	-5	5	2	2	157*
O=C(C[C@H]1CC[C@@H]2[C@H](COC[C@H](O)CN2CCC(F)(F)F)O1)NCc1ccc(Oc2ccccc2)cc1	.	.	.	.	.	72*
CCNS(=O)(=O)c1ccc(OC)c(C(=O)NC2CCCCC2)c1	.	323*	.	0	-1	7
COc1ccc(S(=O)(=O)N2CCN(c3ccc4nnc(-c5ccccc5)n4n3)CC2)cc1	-12	5	0	-1	5	111*
C[C@@H]1CN([C@@H](C)CO)C(=O)Cc2cc(NS(=O)(=O)c3ccc(F)cc3)ccc2O[C@H]1CN(C)Cc1ccc(Oc2ccccc2)cc1	.	.	.	.	.	99*
Cc1cccn2c(=O)c3cc(C#N)c(=N)n(CCCN4CCOCC4)c3nc12	6	-7	11	4	2	5
CC(C)n1c(SCC(=O)Nc2nc3c(s2)CCCC3)nc2c1c(=O)n(C)c(=O)n2C	11	5	7	3	2	99*
CNC[C@H]1OCCCC[C@@H](C)Oc2ccc(NC(=O)Nc3ccc4c(c3)OCO4)cc2C(=O)N([C@H](C)CO)C[C@@H]1C	.	.	.	.	.	-15
COc1ccc(CCNC2CCN(C)CC2)cc1OC	8	-2	-5	3	-1	112*
FC(F)(F)c1nc2nncn2c2c1CCCCC2	5	73	0	0	0	149*
c1ccc2c(c1)ncn2Cc1nnc2sc(-c3ccncc3)nn12	1	-2	14	34	5	.
CCOc1ccc(NC(=O)CNC(=O)c2nn(-c3ccc(OC)c(OC)c3)c(=O)c3ccccc23)cc1	5	12	14	-1	4	-14
COc1ccc(S(=O)(=O)Nc2ccc3c(c2)CC(=O)N([C@H](C)CO)C[C@@H](C)[C@H](CN(C)Cc2ccccc2)O3)cc1	.	.	.	.	.	72*
SMILES	ASAP1 GAP inh	Mot1-301 SUMO	ARFGAP1 inh	A3G deaminase	A3A deaminase	C2C12 statin
CCC1CCCCN1CCNC(=O)CNS(=O)(=O)c1ccc2nc(C)sc2c1 (stereo not given)	-7	315*	-4	-5	-5	-7
CC(=O)N(C)C[C@H]1Oc2ncc(-c3cccc(C#N)c3)cc2C(=O)N([C@@H](C)CO)C[C@H]1C	.	.	.	.	.	15
COc1cccc(-c2nnc(SCC(=O)N3CCCc4ccccc43)o2)c1	1	135	-5	-1	2	98*
COCc1[nH]nc2c1C(c1sccc1C)C(C#N)=C(N)O2 (stereo not given)	9	187	-3	-8	-4	94*
Cc1ccc(-c2[nH][nH]c(=O)c(=O)c2N=Nc2ccccc2)cc1	-6	-11	-8	0	1	211*
O=C1Nc2ccccc2CCc2ccccc21	11	-14	-3	-8	-5	6
S=C(NCCN1CCCCC1)Nc1ccc(Br)cc1	2	348*	12	-6	0	-41
C[C@H]1CN([C@@H](C)CO)C(=O)c2cccc(NC(=O)c3nc4ccccc4s3)c2O[C@@H]1CN(C)C(=O)Nc1ccccc1	.	.	.	.	.	-51
CO[C@H]1CN(C)C(=O)c2ccc(NS(=O)(=O)c3ccc(C)cc3)cc2OC[C@H](C)N(C(=O)NC(C)C)C[C@H]1C	.	.	.	.	.	1
CCCc1cn(CC[C@@H]2CC[C@H](NC(=O)C3CCCCC3)[C@@H](CO)O2)nn1	.	.	.	.	.	12
COc1ccc(S(=O)(=O)Nc2ccc3c(c2)C(=O)N([C@@H](C)CO)C[C@@H](C)[C@@H](CN(C)C(=O)Nc2c(C)noc2C)OCCCC[C@H](C)O3)cc1	.	.	.	.	.	39
CC(C)CCOc1cccc(OCC(=O)Nc2ccncc2)c1	-2	317*	7	-3	-1	-21
COc1ccc(CN(C)C(=O)c2ccc(COc3ccccc3)cc2)c(OC)c1	-1	111	-5	-6	10	26
O=C(Nc1nc(-c2ccc(Br)cc2)cs1)c1cccnc1	7	-13	6	-8	-5	.
COc1ccc2nc(C)cc(N/N=C/c3ccccc3)c2c1	.	-4	.	-7	2	11
CN1CCN(C(=O)C[C@H]2CC[C@@H]3[C@H](COC[C@@H](O)CN3Cc3ccc(Oc4ccccc4)cc3)O2)CC1	.	.	.	.	.	38
COC(=O)c1cc(=O)n(Cc2ccco2)c(=Nc2ccc(F)c(Cl)c2)s1	7	-7	-1	1	1	6
